Results as given in ChEMBL document CHEMBL2176955, “Discovery of the macrocycle 11-(2-pyrrolidin-1-yl-ethoxy)-14,19-dioxa-5,7,26-triaza-tetracyclo[19.3.1.1(2,6).1(8,12)]heptacosa-1(25),2(26),3,5,8,10,12(27),16,21,23-decaene (SB1518), a potent Janus kinase 2/fms-like tyrosine kinase-3 (JAK2/FLT3) inhibitor for the treatment of myelofibrosis and …” (J Med Chem, 2011).

Key:
[1] = biological target: Non-receptor tyrosine-protein kinase TYK2 (Homo sapiens, UniProt P29597); assay: Inhibition of recombinant TYK2
Sequence of Non-receptor tyrosine-protein kinase TYK2 (P29597 whole entry): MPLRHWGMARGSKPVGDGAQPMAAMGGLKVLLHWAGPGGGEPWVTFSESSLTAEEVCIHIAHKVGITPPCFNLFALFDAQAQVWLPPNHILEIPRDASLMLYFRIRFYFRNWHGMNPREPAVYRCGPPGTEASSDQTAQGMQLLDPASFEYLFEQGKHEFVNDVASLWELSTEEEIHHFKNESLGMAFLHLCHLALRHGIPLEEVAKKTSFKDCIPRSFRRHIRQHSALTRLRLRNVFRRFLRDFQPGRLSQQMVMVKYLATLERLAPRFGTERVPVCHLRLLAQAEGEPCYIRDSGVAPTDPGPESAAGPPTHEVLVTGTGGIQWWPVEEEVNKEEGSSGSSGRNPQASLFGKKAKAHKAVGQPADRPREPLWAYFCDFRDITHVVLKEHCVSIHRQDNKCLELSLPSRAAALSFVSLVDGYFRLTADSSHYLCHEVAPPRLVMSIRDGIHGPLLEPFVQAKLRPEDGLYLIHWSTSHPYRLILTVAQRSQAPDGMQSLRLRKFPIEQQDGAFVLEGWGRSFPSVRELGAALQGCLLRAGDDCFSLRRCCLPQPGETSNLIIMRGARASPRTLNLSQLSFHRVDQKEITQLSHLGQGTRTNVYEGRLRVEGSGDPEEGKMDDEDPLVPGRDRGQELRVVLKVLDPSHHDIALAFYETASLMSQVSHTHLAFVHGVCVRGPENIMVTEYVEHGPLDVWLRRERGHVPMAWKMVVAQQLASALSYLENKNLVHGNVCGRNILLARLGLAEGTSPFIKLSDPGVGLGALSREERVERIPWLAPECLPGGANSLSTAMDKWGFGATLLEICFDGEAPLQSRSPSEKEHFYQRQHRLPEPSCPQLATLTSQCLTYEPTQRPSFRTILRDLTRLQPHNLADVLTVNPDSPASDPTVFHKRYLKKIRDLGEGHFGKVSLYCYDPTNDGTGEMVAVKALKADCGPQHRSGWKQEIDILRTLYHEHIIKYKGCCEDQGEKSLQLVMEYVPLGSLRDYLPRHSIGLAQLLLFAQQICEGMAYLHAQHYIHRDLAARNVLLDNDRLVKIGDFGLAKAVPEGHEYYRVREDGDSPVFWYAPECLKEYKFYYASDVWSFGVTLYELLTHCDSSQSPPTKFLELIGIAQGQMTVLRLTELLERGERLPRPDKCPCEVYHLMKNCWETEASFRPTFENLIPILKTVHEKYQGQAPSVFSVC

[2] = Antiproliferative activity against mouse BA/F3 cells harboring JAK2 V617F mutation assessed as cell viability after 48 hrs by Cell titer Glo assay; format: functional; settings: BaF3, 48 h
in vitro [3] = settings: mouse, liver microsomes
[4] = biological target: Tyrosine-protein kinase JAK1 (Homo sapiens, UniProt P23458); assay: Inhibition of recombinant JAK1 using Poly (Glu,Ala,Tyr) as substrate after 2 hrs by luminescence assay
Sequence of Tyrosine-protein kinase JAK1 (P23458 whole entry): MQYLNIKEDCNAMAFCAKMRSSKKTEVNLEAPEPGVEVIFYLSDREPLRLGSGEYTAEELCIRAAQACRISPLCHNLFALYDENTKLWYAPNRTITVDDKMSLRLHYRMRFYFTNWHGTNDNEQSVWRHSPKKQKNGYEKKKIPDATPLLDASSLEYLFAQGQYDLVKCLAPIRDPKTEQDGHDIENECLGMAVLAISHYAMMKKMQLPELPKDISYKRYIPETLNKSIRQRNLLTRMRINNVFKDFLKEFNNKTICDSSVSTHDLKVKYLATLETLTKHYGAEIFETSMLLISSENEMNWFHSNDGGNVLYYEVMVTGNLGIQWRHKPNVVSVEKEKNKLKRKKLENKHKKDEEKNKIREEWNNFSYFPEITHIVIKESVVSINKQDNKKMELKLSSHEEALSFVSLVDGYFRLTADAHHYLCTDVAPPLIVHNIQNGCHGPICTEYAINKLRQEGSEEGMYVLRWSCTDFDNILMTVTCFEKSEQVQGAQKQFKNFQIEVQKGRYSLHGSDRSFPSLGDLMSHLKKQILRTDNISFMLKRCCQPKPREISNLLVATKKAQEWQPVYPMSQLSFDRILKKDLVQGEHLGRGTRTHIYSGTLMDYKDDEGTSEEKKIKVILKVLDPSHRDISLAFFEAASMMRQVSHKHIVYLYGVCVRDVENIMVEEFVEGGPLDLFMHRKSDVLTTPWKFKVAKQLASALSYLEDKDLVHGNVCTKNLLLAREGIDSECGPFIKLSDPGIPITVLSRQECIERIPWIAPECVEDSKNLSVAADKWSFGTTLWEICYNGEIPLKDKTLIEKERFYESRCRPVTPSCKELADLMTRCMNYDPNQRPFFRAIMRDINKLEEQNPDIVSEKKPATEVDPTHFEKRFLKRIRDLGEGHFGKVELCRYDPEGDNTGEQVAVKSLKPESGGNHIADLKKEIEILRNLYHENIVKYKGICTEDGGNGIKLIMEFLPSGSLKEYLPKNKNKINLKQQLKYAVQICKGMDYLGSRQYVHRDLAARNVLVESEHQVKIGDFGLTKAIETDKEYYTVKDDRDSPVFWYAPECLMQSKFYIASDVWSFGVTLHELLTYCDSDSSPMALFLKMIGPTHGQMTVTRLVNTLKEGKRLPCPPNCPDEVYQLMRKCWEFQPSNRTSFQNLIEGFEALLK
Summary of the method: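 Luciferase-coupled ATP-depletion luminescence assay in 50 mM Hepes pH 7.5 with MgCl₂, MnCl₂, BGP, DTT and orthovanadate, 2 h at room temperature. Conditions per target: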

[5] = biological target: Tyrosine-protein kinase JAK2 (Homo sapiens, UniProt O60674); assay: Inhibition of recombinant JAK2 using Poly (Glu,Ala,Tyr) as substrate after 2 hrs by luminescence assay
Sequence of Tyrosine-protein kinase JAK2 (O60674 whole entry): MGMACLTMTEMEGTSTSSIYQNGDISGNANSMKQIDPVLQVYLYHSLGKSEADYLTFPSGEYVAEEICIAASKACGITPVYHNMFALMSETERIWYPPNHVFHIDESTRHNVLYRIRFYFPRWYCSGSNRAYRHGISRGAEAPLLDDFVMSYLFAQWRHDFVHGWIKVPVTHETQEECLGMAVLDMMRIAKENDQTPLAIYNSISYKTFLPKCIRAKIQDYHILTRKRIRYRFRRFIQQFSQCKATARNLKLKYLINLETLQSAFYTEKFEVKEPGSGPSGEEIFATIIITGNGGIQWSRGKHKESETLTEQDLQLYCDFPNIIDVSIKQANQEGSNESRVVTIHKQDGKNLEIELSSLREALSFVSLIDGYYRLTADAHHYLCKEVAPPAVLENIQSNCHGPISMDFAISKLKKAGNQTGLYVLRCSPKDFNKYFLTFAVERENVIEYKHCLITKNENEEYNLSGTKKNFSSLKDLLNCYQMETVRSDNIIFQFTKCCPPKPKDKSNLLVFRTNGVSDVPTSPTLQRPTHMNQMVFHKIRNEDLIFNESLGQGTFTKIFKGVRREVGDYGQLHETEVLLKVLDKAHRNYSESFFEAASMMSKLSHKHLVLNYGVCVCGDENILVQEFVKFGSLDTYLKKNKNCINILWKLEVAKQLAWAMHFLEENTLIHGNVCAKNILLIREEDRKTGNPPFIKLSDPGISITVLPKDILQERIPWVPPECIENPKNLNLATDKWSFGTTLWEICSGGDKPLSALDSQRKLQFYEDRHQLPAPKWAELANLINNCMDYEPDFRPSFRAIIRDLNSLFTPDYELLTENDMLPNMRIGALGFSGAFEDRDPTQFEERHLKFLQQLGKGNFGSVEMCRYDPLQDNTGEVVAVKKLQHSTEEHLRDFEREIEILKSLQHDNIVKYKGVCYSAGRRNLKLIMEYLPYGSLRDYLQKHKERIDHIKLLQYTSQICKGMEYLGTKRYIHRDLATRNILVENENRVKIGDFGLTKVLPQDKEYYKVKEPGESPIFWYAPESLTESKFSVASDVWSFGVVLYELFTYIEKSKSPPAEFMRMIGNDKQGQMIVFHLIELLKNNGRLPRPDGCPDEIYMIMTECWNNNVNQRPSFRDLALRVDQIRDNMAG

[6] = biological target: T1, Receptor-type tyrosine-protein kinase FLT3 (Homo sapiens, UniProt P36888); assay: Inhibition of recombinant FLT3 using Poly (Glu,Tyr) as substrate after 2 hrs by luminescence assay
T1 sequence (P36888 whole entry): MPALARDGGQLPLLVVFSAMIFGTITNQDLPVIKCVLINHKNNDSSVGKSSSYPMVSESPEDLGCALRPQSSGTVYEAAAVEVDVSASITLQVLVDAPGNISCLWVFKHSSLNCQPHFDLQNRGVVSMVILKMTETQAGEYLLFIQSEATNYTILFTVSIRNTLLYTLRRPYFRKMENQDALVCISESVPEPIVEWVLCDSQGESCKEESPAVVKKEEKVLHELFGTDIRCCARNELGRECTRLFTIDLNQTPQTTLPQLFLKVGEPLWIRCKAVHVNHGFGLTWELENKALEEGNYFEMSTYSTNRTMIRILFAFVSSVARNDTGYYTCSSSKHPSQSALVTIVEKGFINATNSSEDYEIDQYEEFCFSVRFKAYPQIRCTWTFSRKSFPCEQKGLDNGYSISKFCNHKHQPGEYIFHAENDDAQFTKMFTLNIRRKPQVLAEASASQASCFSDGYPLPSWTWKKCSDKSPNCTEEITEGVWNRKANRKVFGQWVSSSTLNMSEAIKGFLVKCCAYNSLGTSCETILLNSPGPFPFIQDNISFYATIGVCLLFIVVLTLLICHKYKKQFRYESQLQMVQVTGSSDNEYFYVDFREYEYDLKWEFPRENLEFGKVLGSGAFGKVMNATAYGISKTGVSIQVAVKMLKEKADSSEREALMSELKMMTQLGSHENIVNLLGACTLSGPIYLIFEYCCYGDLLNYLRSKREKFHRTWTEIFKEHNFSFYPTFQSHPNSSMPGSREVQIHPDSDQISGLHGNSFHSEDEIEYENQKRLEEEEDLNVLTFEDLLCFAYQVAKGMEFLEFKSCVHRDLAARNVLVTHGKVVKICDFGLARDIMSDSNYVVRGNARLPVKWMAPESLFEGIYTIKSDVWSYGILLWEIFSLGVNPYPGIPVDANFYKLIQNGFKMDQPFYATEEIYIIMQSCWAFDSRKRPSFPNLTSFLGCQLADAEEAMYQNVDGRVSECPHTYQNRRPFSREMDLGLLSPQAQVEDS

MV4-11 = assay: Antiproliferative activity against human MV4-11 cells harboring FLT3 […] mutant assessed as cell viability after 48 hrs by Cell titer Glo assay; format: functional; settings: MV4-11, 48 h
[7] = biological target: T2, Tyrosine-protein kinase JAK3 (Homo sapiens, UniProt P52333); assay: Inhibition of recombinant JAK3 using Poly (Glu,Ala,Tyr) as substrate after 2 hrs by luminescence assay
T2 sequence (P52333 whole entry): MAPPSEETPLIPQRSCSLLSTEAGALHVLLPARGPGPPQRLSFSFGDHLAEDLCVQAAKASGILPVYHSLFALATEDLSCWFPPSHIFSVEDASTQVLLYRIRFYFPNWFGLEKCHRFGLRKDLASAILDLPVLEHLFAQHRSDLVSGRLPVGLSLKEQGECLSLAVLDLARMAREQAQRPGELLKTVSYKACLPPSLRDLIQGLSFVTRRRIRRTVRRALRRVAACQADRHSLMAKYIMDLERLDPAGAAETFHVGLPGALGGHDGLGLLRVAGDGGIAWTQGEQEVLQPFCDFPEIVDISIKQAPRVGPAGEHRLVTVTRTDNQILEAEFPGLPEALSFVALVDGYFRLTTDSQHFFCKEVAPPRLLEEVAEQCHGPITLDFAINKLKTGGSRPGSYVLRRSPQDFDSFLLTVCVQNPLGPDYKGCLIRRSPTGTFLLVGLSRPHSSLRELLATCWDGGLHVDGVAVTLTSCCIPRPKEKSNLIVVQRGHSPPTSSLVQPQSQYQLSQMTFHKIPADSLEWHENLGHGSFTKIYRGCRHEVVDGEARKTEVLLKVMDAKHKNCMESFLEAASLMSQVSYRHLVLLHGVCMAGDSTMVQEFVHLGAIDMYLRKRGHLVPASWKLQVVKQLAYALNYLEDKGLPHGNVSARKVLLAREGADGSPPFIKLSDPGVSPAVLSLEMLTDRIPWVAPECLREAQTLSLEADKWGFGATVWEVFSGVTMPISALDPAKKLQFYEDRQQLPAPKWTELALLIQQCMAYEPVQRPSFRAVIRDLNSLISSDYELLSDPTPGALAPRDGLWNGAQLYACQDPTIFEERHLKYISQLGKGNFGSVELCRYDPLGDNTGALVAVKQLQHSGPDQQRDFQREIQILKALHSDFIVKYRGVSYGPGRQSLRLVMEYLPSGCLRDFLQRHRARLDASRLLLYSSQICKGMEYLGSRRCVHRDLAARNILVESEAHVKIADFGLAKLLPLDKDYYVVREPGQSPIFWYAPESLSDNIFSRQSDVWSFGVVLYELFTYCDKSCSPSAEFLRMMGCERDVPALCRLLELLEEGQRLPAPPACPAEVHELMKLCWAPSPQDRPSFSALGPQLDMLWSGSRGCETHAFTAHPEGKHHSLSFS

in vitro [8] = settings: human, liver microsomes
Cytochrome P450 3A4 = Cytochrome P450 3A4 (Homo sapiens, UniProt P08684)
Sequence of Cytochrome P450 3A4 (P08684 whole entry): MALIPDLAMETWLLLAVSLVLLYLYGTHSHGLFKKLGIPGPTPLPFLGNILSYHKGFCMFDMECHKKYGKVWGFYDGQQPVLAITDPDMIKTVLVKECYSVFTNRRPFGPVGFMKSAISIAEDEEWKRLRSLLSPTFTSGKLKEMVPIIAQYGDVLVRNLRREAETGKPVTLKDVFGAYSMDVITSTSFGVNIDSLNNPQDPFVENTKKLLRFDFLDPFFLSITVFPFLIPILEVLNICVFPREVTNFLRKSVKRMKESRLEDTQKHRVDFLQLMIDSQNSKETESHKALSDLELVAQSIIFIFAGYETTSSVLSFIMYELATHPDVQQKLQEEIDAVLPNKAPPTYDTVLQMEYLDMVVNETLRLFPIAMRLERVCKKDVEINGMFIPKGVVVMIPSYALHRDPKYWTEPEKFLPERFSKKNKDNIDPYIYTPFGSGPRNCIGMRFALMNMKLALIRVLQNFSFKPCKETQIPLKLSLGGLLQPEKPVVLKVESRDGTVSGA

in vitro [9] = settings: PAMPA
Cytochrome P450 2D6 = Cytochrome P450 2D6 (Homo sapiens, UniProt P10635)
Sequence of Cytochrome P450 2D6 (P10635 whole entry): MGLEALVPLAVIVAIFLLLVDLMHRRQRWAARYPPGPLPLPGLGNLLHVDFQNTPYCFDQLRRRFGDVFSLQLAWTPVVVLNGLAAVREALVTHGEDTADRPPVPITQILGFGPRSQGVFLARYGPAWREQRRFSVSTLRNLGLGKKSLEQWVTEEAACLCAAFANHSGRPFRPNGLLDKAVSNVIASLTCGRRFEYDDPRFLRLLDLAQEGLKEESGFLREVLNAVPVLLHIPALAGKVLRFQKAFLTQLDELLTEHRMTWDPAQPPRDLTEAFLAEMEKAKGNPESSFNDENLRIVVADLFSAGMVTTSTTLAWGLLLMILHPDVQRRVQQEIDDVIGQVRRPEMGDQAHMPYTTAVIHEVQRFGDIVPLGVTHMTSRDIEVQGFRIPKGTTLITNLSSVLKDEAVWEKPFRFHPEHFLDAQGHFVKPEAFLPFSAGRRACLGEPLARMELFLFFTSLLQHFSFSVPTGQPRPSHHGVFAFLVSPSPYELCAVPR

[10] = biological target: Cyclin-dependent kinase 2/cyclin A (Homo sapiens, UniProt P24941); assay: Inhibition of recombinant CDK2/Cyclin A using RbinG as substrate after 2 hrs by luminescence assay; format: protein-complex assay
physchem = settings: phosphate buffer saline, pH 7

| IC50 [1] [nM] | half-life at 5 µM (in vitro [3]) [min] | IC50 [4] [nM] | IC50 [5] [nM] | IC50 [6] [nM] | GI50 (MV4-11) [nM] | IC50 [7] [nM] | half-life at 5 µM (in vitro [8]) [min] | IC50 (Cytochrome P450 3A4) [nM] | Papp at 5 h, 1 µM (in vitro [9]) [×10⁻⁶ cm/s] | IC50 (Cytochrome P450 2D6) [nM] | IC50 [10] [nM] | solubility (physchem) [µg/mL] | SMILES | GI50 [2] [nM] |
| --- | --- | --- | --- | --- | --- | --- | --- | --- | --- | --- | --- | --- | --- | --- |
| 57 | 40 | 1000 | 7 | 19 | 51 | 89 | > 60 | – | – | – | – | – | Cc1cnc2nc1-c1cccc(c1)COCC=CCOCc1cc(ccc1OCCN1CCCC1)N2 | 180 |
| 180 | 29 | > 10000 | 19 | 92 | 85 | 890 | > 60 | > 10000 | 10.1 | > 10000 | > 10000 | 60.8 | COc1ccc2cc1COCC=CCOCc1cc(ccc1OCCN1CCCC1)Nc1nccc-2n1 (mixture of isomers) | 100 |
| 79 | 16 | 3500 | 24 | 29 | 37 | 620 | 44 | 2800 | 15.8 | > 10000 | 4700 | 147 | CCN(CC)CCOc1ccc2cc1COCC=CCOCc1cccc(c1)-c1ccnc(n1)N2 (mixture of isomers) | 150 |
| 84 | 11 | 950 | 15 | 26 | – | 750 | > 60 | 370 | 3.93 | > 10000 | 2700 | – | C1=CCOCc2cc(ccc2OCCN2CCCCC2)Nc2nccc(n2)-c2cccc(c2)COC1 (mixture of isomers) | 160 |
